Assay results from ChEMBL document CHEMBL1142624, “Nematicidal constituents of the aerial parts of Lantana camara” (2000).

Tests used:
Format in all cases: functional
Meloidogyne incognita [1] = assay: Nematicidal activity against Meloidogyne incognita assessed as larval mortality at 1% drug concentration after 24 hrs
Summary of the method: (§1)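 Larvae were held in Petri dishes with test solutions diluted from stock to 1.0%, alongside a furadan standard and a distilled water control, at 28 ± 2 °C for up to 72 h. Each treatment was replicated twice. At 24, 48 and 72 h, one dish per treatment was scored for mortality under a stereomicroscope. Immobility was confirmed as irreversible by transfer to distilled water. Percent mortality was averaged over three replicates.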

Meloidogyne incognita [2] = assay: Nematicidal activity against Meloidogyne incognita assessed as larval mortality at 1% drug concentration after 48 hrs; summary of the method: as §1
Meloidogyne incognita [3] = assay: Nematicidal activity against Meloidogyne incognita assessed as larval mortality at 1% drug concentration after 72 hrs; summary of the method: as §1

Which results are given for COc1ccc(-c2cc(=O)c3c(O)c(OC)c(O[C@@H]4O[C@H](CO)[C@@H](O)[C@H](O)[C@H]4O)cc3o2)cc1 [LINAROSIDE]?
Activity (Meloidogyne incognita [1]): 85%; Activity (Meloidogyne incognita [2]): 90%; Activity (Meloidogyne incognita [3]): 90%

Which results are given for CNC(=O)Oc1cccc2c1OC(C)(C)C2 [CARBOFURAN]?
Activity (Meloidogyne incognita [1]): 100%; Activity (Meloidogyne incognita [2]): 100%; Activity (Meloidogyne incognita [3]): 100%

Which results are given for COc1ccc(-c2cc(=O)c3c(O)c(OC)c(O[C@@H]4O[C@H](COC(C)=O)[C@@H](O)[C@H](O)[C@H]4O)cc3o2)cc1 [LANTANONE]?
Activity (Meloidogyne incognita [1]): 90%; Activity (Meloidogyne incognita [2]): 95%; Activity (Meloidogyne incognita [3]): 95%

For CC(=O)O[C@@H]1C[C@@H](C)[C@H](C)[C@H]2C3=CC[C@@H]4[C@]56CC[C@@](O)(OC5)C(C)(C)C6CC[C@@]4(C)[C@]3(C)CC[C@]21C(=O)O (some centres not stated) [CAMARINIC ACID], which Activity (Meloidogyne incognita [1]) is on record?
The Activity was 100%.

What about the Activity (Meloidogyne incognita [2]) of the same molecule?
Its Activity is 100%.

And the Activity (Meloidogyne incognita [3])?
The Activity was 100%.
